Assay results from ChEMBL document CHEMBL6092204, “Synthesis of pyridyl pyrimidine hedgehog signaling pathway inhibitors and their antitumor activity in human pancreatic cancer” (Eur J Med Chem, 2024).
Calls of active or inactive are those of the source. The rule behind the calls is not given here.

Assays:
BXPC-3 [1] = test: Induction of apoptosis in human BXPC-3 cells assessed as early apoptotic cells at 2.5 uM incubated for 48 hrs by Annexin V-FITC/PI staining based flow cytometry (reference value: 1.11 %); assay type: functional
PANC-1 [2] = test: Induction of cell cycle arrest in human PANC-1 cells assessed as accumulation at G2 phase at 10 uM incubated for 48 hrs by PI/RNase staining based flow cytometry (reference value: 5.83 %); assay type: functional
PANC-1 [3] = test: Induction of apoptosis in human PANC-1 cells assessed as necrotic cells at 2.5 uM incubated for 48 hrs by Annexin V-FITC/PI staining based flow cytometry (reference value: 2.24 %); assay type: functional
BXPC-3 [4] = test: Induction of cell cycle arrest in human BXPC-3 cells assessed as accumulation at G1 phase at 2.5 uM incubated for 48 hrs by PI/RNase staining based flow cytometry (reference value: 84.2 %); assay type: functional
PANC-1 [5] = test: Induction of apoptosis in human PANC-1 cells assessed as viable cells at 10 uM incubated for 48 hrs by Annexin V-FITC/PI staining based flow cytometry (reference value: 93.2 %); assay type: functional; conditions: read-out: Activity
PANC-1 [6] = test: Induction of cell cycle arrest in human PANC-1 cells assessed as accumulation at G1 phase at 2.5 uM incubated for 48 hrs by PI/RNase staining based flow cytometry (reference value: 82.0 %); assay type: functional
[7] = Toxicity in BALB/c nude mouse xenografted with human BxPC-3 cells assessed as inflammatory infiltration in spleen at 5 to 15 mg/kg, ip qd for 21 days by H and E staining based analysis; conditions: in vivo, 504 h
BxPC-3 [8] = test: Antitumor activity aginst human BxPC-3 cells xenografted in BALB/c nude mouse assessed as decrease in tumor weight at 15 mg/kg, ip qd for 21 days; conditions: time 21.0 day
[9] = Toxicity in BALB/c nude mouse xenografted with human BxPC-3 cells assessed as tissue fibrosis in kidneys at 5 to 15 mg/kg, ip qd for 21 days by H and E staining based analysis; conditions: in vivo, 504 h
BxPC-3 [10] = test: Antitumor activity aginst human BxPC-3 cells xenografted in BALB/c nude mouse assessed as decrease in tumor volume at 10 mg/kg, ip qd for 21 days relative to control; set-up: scale not given: the % may be the effect or the level left; conditions: time 21 day
BXPC-3 [11] = test: Induction of apoptosis in human BXPC-3 cells assessed as necrotic cells at 8 uM incubated for 48 hrs by Annexin V-FITC/PI staining based flow cytometry (reference value: 0.71 %); assay type: functional
[12] = Toxicity in BALB/c nude mouse xenografted with human BxPC-3 cells assessed as necrosis in heart at 5 to 15 mg/kg, ip qd for 21 days by H and E staining based analysis; conditions: in vivo, 504 h
BXPC-3 [13] = test: Inhibition of cell migration in human BXPC-3 cells incubated for 48 hrs by crystal violet staining based transwell assay; assay type: functional; conditions: dose 2.5-10 µM
Method in brief: (§1)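 Cells at 1.5×10^5 cells/mL in serum-free medium containing drug were added to the upper Transwell chamber (200 μL), with medium containing 10% FBS below. After 48 h, non-migrated cells were swabbed off. Inserts were fixed in 4% paraformaldehyde for 15-20 min and stained with 0.5% crystal violet. Cells were counted in four random fields at 100×; n = 3.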

BXPC-3 [14] = test: Induction of cell cycle arrest in human BXPC-3 cells assessed as accumulation at S phase at 5 uM incubated for 48 hrs by PI/RNase staining based flow cytometry (reference value: 8.18 %); assay type: functional
PANC-1 [15] = test: Inhibition of Hh signaling pathway in human PANC-1 cells assessed as reduction in Gli1 mRNA level incubated for 48 hrs by qRT-PCR analysis; assay type: cell-based; conditions: dose 2.5-10 µM
Method in brief: (§2)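 Total RNA was extracted by column kit after 48 h treatment and checked spectrophotometrically. Gli1 and Ptch1 transcripts were quantified by real-time RT-qPCR with GAPDH as internal control. Results are fold change relative to the untreated group; three separate experiments.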

BXPC-3 [16] = test: Inhibition of cell migration in human BXPC-3 cells incubated for 24 hrs by wound healing assay; assay type: functional, cell-based; conditions: dose 2.5-10 µM
Method in brief: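 Monolayers at 80-90% confluence were scratched with a cross and washed three times with PBS. Eight fields were imaged at 0 h. Cells were then incubated with compound in medium containing 2% FBS, and the same fields were re-imaged at 24 h (100×). Closure % = (area 0 h − area 24 h)/area 0 h × 100; n = 3.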

BXPC-3 [17] = test: Induction of apoptosis in human BXPC-3 cells assessed as viable cells at 10 uM incubated for 48 hrs by Annexin V-FITC/PI staining based flow cytometry (reference value: 91.5 %); assay type: functional; conditions: read-out: Activity
PANC-1 [18] = test: Induction of cell cycle arrest in human PANC-1 cells assessed as accumulation at S phase at 5 uM incubated for 48 hrs by PI/RNase staining based flow cytometry (reference value: 7.58 %); assay type: functional
PANC-1 [19] = test: Inhibition of cell migration in human PANC-1 cells incubated for 48 hrs by crystal violet staining based transwell assay; assay type: functional; conditions: dose 2.5-10 µM; method in brief: as §1
BXPC-3 [20] = test: Inhibition of Hh signaling pathway in human BXPC-3 cells assessed as reduction in Ptch1 mRNA level incubated for 48 hrs by qRT-PCR analysis; assay type: cell-based; method in brief: as §2
BXPC-3 [21] = test: Induction of apoptosis in human BXPC-3 cells assessed as viable cells at 8 uM incubated for 48 hrs by Annexin V-FITC/PI staining based flow cytometry (reference value: 91.5 %); assay type: functional; conditions: read-out: Activity
BxPC-3 [22] = test: Antitumor activity aginst human BxPC-3 cells xenografted in BALB/c nude mouse assessed as decrease in tumor volume at 15 mg/kg, ip qd for 21 days relative to control; set-up: scale not given: the % may be the effect or the level left; conditions: time 21 day
PANC-1 [23] = test: Induction of apoptosis in human PANC-1 cells assessed as late apoptotic cells at 2.5 uM incubated for 48 hrs by Annexin V-FITC/PI staining based flow cytometry (reference value: 2.74 %); assay type: functional
BXPC-3 [24] = test: Induction of apoptosis in human BXPC-3 cells assessed as early apoptotic cells at 10 uM incubated for 48 hrs by Annexin V-FITC/PI staining based flow cytometry (reference value: 1.11 %); assay type: functional
BXPC-3 [25] = test: Induction of cell cycle arrest in human BXPC-3 cells assessed as accumulation at S phase at 2.5 uM incubated for 48 hrs by PI/RNase staining based flow cytometry (reference value: 8.18 %); assay type: functional
BXPC-3 [26] = test: Induction of apoptosis in human BXPC-3 cells assessed as viable cells at 2.5 uM incubated for 48 hrs by Annexin V-FITC/PI staining based flow cytometry (reference value: 91.5 %); assay type: functional; conditions: read-out: Activity
BXPC-3 [27] = test: Induction of cell cycle arrest in human BXPC-3 cells assessed as accumulation at S phase at 10 uM incubated for 48 hrs by PI/RNase staining based flow cytometry (reference value: 8.18 %); assay type: functional
PANC-1 [28] = test: Induction of cell cycle arrest in human PANC-1 cells assessed as accumulation at G1 phase at 5 uM incubated for 48 hrs by PI/RNase staining based flow cytometry (reference value: 82.0 %); assay type: functional

CN(C)Cc1ccc(NC(=O)c2ccc(Nc3nccc(-c4cccnc4)n3)cc2)cc1
Activity (BXPC-3 [1]): 2.11%
Activity (PANC-1 [2]): 12.2%
Activity (PANC-1 [3]): 2.19%
Activity (BXPC-3 [4]): 72.7%
viability at 10 µM (PANC-1 [5]): 71%
Activity (PANC-1 [6]): 83.7%
Activity [7]: Non-toxic
Activity (BxPC-3 [8]): Active
Activity [9]: Non-toxic
Activity (BxPC-3 [10]): 80%
Activity (BXPC-3 [11]): 2.47%
Activity [12]: Non-toxic
inhibition (BXPC-3 [13]): Dose-dependent-effect
Activity (BXPC-3 [14]): 4.09%
inhibition (PANC-1 [15]): Dose-dependent-effect
inhibition (BXPC-3 [16]): Dose-dependent-effect
viability at 10 µM (BXPC-3 [17]): 71.8%
Activity (PANC-1 [18]): 8.18%
inhibition (PANC-1 [19]): Dose-dependent-effect
inhibition (BXPC-3 [20]): Dose-dependent-effect
viability at 8 µM (BXPC-3 [21]): 82.5%
Activity (BxPC-3 [22]): 82%
Activity (PANC-1 [23]): 5.12%
Activity (BXPC-3 [24]): 1.86%
Activity (BXPC-3 [25]): 11.1%
viability at 2.5 µM (BXPC-3 [26]): 88.5%
Activity (BXPC-3 [27]): 3.11%
Activity (PANC-1 [28]): 84.2%
